Assay results from PubChem BioAssay AID624467 (The Scripps Research Institute Molecular Screening Center, 2012).
About 3,600 (1%) of roughly 360,000 compounds were called active.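 Rule for the calls: active = activation above the mean activation of all test compounds in the run plus 3 SD (cut at about 38% in these data); inactive = the rest.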 This excerpt belongs to a sample that is enriched for actives.

Target: Trace amine-associated receptor 1 (Homo sapiens) (UniProt Q96RJ0)
Assay: activators of TAAR1 calcium mobilization – Fluo-8 calcium fluorescence, CHO RD-HGA16 cells, primary screen (AID 624467)
Settings: CHO RD-HGA16 TAAR1, Fluo-8 calcium fluorescence; at 3 µM; stronger effect = higher value; vehicle wells 0%, saturating PEA agonist 100%
Outline: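 Assay system – CHO-derived RD-HGA16 cells with stable Gα16 and human TAAR1 · Compound dosing – one-point dosing at 3 µM (nominal) · Incubation – 17-24 h seeding, 75 min 37 °C dye, 30 min RT · Measured by – kinetic Fluo-8 calcium fluorescence · Control set – DMSO vehicle as 0%, PEA at EC100 as 100% · Repeats – single well for each compound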

Trace amine-associated receptor 1 (Homo sapiens), sequence (Q96RJ0 whole entry, looked up): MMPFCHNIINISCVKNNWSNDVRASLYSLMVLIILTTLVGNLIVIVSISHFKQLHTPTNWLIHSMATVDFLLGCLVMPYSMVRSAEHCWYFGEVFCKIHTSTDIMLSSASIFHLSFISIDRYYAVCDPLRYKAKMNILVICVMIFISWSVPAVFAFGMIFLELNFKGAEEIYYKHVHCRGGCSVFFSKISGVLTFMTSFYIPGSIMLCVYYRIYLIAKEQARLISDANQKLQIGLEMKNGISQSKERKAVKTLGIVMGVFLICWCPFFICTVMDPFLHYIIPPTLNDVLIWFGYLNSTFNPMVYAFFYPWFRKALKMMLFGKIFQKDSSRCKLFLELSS

activation, inactive:
Cc1c([N+](=O)[O-])c(N)nn1C 2.61%, CC1CCc2sc3nc(N4CCN(CCO)CC4)n4ncnc4c3c2C1 (centres undefined) 13.3%, Nc1nc2c(ncn2[C@@H]2O[C@H](C(=O)N[C@@H](Cc3ccccc3)C(=O)NCc3ccccc3)[C@@H](O)[C@H]2O)c(=O)[nH]1 5.02%, O=C(NN=Cc1ccco1)C(=O)Nc1ccc(Cl)c([N+](=O)[O-])c1 1.63%, CN1C(=O)C(Br)(Br)CC1c1cccnc1 (centres undefined) 0.34%, CC1CCN(C(=O)c2ncn3c2C(=O)N[C@@H](C)C3)CC1 0.53%, Cc1nc2c(OCc3ccc(Cl)cc3)cccn2c1N(C)Cc1cccs1 0.87%, CN1CCCc2nc(-c3ccccc3)ccc21 1.31%, CC(C)OC(=O)Cn1nc(C(F)(F)F)c2c1CCCC2 3.22%, Cc1nn2c3cc(N4CCOCC4)ccc3nc2c2ccccc12 2.7%, CC1CCCCC1NC(=O)CSc1nnc(N)s1 (centres undefined) 9.77%, CCCCOC(=O)CCCc1ccc([N+](=O)[O-])cc1[N+](=O)[O-] -2.61%, CN(C)S(=O)(=O)c1cc(C(=O)Nc2ccn(C)n2)c(Cl)cc1Cl 2.93%, O=C(C(=O)N1CCN(c2ccccc2)CC1)c1ccc2c(c1)OCO2 -0.35%, O=C(Nc1nnc([C@H]2C[C@H](O)[C@@H](CO)O2)s1)c1cccc(Cl)c1 2.33%, CN1C(=O)C2CC(O)C(SC3CC4C(=O)N(C)C(=O)C4CC3O)CC2C1=O (centres undefined) -0.78%, Cc1cccc(N(CC(=O)N2CCOCC2)S(C)(=O)=O)c1 0.3%, CCOC(=O)C1CCCN(C(=O)C2CCN(c3nnc(-n4cccc4)s3)CC2)C1 (centres undefined) -0.39%, Cc1ccc(C2(C)NC(=O)N(CC(=O)N3CC(=O)Nc4ccccc43)C2=O)cc1 (centres undefined) 1.06%, CCN(CC(=O)Nc1c(F)cccc1F)C(=O)c1ccc(S(=O)(=O)N2CCCCC2)cc1 8.1%, Cc1ccc(-c2nnc(SCC(=O)N/N=C/c3cccs3)n2-c2ccc(C)cc2)cc1 2.56%, O=C1NC[C@H](CCCCN2C[C@H](Cc3ccc(O)cc3)N(CC3CCCCC3)C(=O)C2=O)N(CCc2ccccc2)C1=O -0.06%, Cc1ccc2cc(C)c(N3CCC(C)CC3)nc2c1 17.1%, O=C(Nc1c(Cl)c(C2CC2)nn1-c1ccccc1)C(Cl)(Cl)Cl 1.51%, CCC(C)NC(=O)c1ccc(NC(=O)CC2SC(N3CCCCC3)=NC2=O)cc1 (centres undefined) 1.77%, Cc1cccc(CCNS(=O)(=O)c2ccc3c(c2)NC(=O)CO3)c1 5.47%, OC(c1ccccc1)(c1ccccc1)C1CCN(CCCOc2ccccc2)CC1 23.6%, CCO[C@H]1OC(C(=O)N2CCOCC2)=C[C@@H](c2ccc3c(c2)OCO3)[C@@H]1CCCO 5.53%, Cc1cc(OC(=O)NCCc2ccc(F)cc2)ccc1F 3.75%, Cc1nc2c(C(=O)NCc3cccs3)cnn2c(C)c1Cc1ccc(F)cc1 -1.18%, CCc1ccc(NC(=O)Nc2ccncc2)cc1 30.2%, Cc1ccc(C(=O)NC(C)c2ccccc2)cc1Br (centres undefined) -1.3%, S=C(Nc1cccc(Br)c1)N1CCn2cccc2C1c1cccnc1 (centres undefined) 11.1%, OC(CCl)CCl 4.28%, C[C@@H]1CN([C@H](C)CO)C(=O)CCCn2cc(nn2)CO[C@H]1CN(C)C(=O)Nc1ccc(N2CCCCC2)cc1 0.76%, COc1cc2c(cc1OC)CN(C(C)C(=O)Nc1cccc(S(=O)(=O)N3CCOCC3)c1)CC2 (centres undefined) 0.59%, COc1ccc(C(=O)N2CCCCC2c2cc(C(=O)Nc3ccccc3)no2)cc1 (centres undefined) -0.19%, COc1ccccc1CCNS(=O)(=O)c1cn(C)nc1C 4.37%, COc1cc(/C=N\NC(=O)c2nonc2N)c(OC)cc1Br 1.69%, COC(=O)C1=C(C)N(Cc2cccc(C(F)(F)F)c2)C(=NCc2ccccc2)NC1c1ccc(Cl)cc1 (centres undefined) 19.1%, CCOC(=O)Cc1csc(NC(NC(=O)OCC)(C(F)(F)F)C(F)(F)F)n1 11.4%, CC(=O)c1ccc(N2CCN(C(=O)c3ccc(Cl)c(S(=O)(=O)NC4CC4)c3)CC2)c(F)c1 5.24%, CCCCn1c(N)c(N(CC(C)C)C(=O)C2CSC3(C)CCC(=O)N23)c(=O)[nH]c1=O (centres undefined) 4.3%

activation, active:
c1ccc2c(c1)C(=NC1CCCCC1)NC2=NC1CCCCC1 83.2%, c1ccc2c(c1)OCC(CNc1ncnc3nc[nH]c13)O2 (centres undefined) 225%, NC(=O)C1=C[C@H](c2csc3ccccc23)C[C@H](OCc2ccc(CO)cc2)O1 60.3%, CN(C)c1ccc(/C=C2\NC(=S)N(Cc3ccccc3)C2=O)cc1 81.4%, COc1ccc(CC(N)c2csc(NC(=O)Cc3ccccc3)n2)cc1 (centres undefined) 56.1%, O=C(NCCc1ccccc1)C(=O)NCC1OCCN1S(=O)(=O)c1cccs1 (centres undefined) 56.5%, Cc1nc2ccccc2n1CC(=O)N/N=C/c1cccs1 41%, COc1cccc(N(CC(=O)N2CCc3ccccc3C2)S(C)(=O)=O)c1 47.3%, CN1C(=O)c2cccc3c(N)ccc(c23)C1=O 119%, Cc1cccc(NC(=O)C(C)N2C(=O)C3C4CC(C(Br)C4Br)C3C2=O)c1 (centres undefined) 49.9%, CCCn1c(O)c(CN2CCCC(C)C2)c(C)c(C#N)c1=O (centres undefined) 96.4%
